Source: PubChem
Most compounds without a hit are left out; they make up all but 1.6% or so of the library.
SR-BI HDL uptake: inhibitors of SR-BI mediated HDL lipid uptake, primary screen, ldlA[mSR-BI] cells, fluorescence, single point. inhibition, % at 12.5 µM. AID 488896, 2010. ldlA[mSR-BI] CHO cells, DiI-HDL uptake fluorescence, 3 h. actives 0.96% (n = 320,000);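 active means mean replicate inhibition of at least 70% and a set share of replicates each scoring 70 or more; inconclusive means meets just one of the two criteria; inactive means fails both criteria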;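 further: 0% = median of neutral control wells and 100% = median of positive control wells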
TLR9-MyD88 block: inhibitors of TLR9-MyD88 association in cells, primary screen, cell-based, CHO, BLA complementation, fluorescence; Toll-like receptor 9 (Homo sapiens) + Myeloid differentiation primary response protein …; CCF4 FRET ratio; inhibition, % at 4.98 µM; actives 0.21% (n = 340,000);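 active means inhibition above the mean over all tested compounds plus 3 SD, cut at about 21% in these data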;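 further: 0% = DMSO only wells and 100% = clavulanate BLA inhibitor control wells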
Target sequence (Q99836 whole entry, looked up): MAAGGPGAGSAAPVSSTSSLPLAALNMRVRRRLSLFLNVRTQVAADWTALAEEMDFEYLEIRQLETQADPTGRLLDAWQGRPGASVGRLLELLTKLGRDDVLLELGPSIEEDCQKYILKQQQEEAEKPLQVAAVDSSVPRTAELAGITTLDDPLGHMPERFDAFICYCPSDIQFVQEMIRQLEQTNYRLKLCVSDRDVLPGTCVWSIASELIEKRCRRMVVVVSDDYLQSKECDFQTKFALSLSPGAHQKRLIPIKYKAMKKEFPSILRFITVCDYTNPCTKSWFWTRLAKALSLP
Target sequence (Q9NR96 whole entry, looked up): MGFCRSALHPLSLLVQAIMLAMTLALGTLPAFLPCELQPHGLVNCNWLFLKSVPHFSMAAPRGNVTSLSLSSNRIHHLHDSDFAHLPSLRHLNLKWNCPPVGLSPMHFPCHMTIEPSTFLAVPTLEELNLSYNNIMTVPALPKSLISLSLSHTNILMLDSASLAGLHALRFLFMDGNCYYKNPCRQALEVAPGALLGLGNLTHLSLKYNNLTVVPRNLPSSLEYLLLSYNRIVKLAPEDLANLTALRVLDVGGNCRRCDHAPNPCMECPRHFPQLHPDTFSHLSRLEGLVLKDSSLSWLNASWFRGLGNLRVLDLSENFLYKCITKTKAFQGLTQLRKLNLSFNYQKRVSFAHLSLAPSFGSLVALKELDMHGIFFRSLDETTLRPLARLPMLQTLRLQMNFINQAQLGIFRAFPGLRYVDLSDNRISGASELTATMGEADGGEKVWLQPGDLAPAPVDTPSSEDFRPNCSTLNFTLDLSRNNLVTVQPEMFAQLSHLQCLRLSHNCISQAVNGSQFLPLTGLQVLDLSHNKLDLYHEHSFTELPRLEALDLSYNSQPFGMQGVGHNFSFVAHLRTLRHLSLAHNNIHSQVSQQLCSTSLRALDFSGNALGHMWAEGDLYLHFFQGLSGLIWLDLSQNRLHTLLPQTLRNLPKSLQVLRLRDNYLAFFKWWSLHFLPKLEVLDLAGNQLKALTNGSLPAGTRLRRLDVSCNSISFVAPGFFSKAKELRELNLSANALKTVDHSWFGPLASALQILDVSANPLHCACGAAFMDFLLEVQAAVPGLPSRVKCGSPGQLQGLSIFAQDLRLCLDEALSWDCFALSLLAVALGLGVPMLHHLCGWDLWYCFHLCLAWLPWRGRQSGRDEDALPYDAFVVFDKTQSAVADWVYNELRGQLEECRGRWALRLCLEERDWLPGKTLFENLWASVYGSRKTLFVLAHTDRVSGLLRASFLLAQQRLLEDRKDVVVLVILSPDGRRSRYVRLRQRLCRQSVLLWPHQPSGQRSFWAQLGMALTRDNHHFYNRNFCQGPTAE
Lipid droplet: inhibitors of hepatocyte lipid droplet formation, primary screen, imaging, high-throughput imaging, BODIPY stain; inhibition, % at 6.5 µM; AML12 mouse hepatocytes, oleate lipid droplets; actives 0.4% (n = 240,000); AID 1656, 2009;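 active means lipid droplet intensity inhibited by at least 50%, with more than 500 cells counted; inconclusive means wells with under 300 cells, treated as cytotoxic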
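Material: mouse AML12 hepatocyte cell line, fixed after treatment; Timing: compound with oleate, overnight; Technique: high-content imaging of BODIPY-stained droplets and DAPI nuclei; Probe or stimulus: oleate, 100 µM final; Dosing: compound at 6.5 µM only.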
NOD2 RIPK2 PPI: NOD2-RIPK2 binding disruptors in cells, primary screen, fluorescence, CHO cells, BLA complementation; inhibition, % at 4.98 µM; Receptor-interacting serine/threonine-protein kinase 2 (Homo sapiens), O43353; AID 624267, 2012; CCF4 ratio; actives 0.38% (n = 360,000); in the data active means inhibition above about 21%;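 further: 0% = vehicle only and 100% = reference blocker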
TLR4 MyD88 comp: inhibitors of TLR4-MyD88 association in cells, primary screen, cell-based, HeLa CL3-4, BLA complementation, FRET ratio. inhibition, % at 8.4 µM. HeLa CL3-4 TLR4/MyD88 BLA complementation. AID 861, 2007. actives 0.18% (n = 200,000). Toll-like receptor 4 (Homo sapiens) + Myeloid differentiation primary response protein …; in the data active means inhibition above about 25%;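 further: 0% = vehicle and 100% = reference inhibitor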
SR-BI uptake up: activators of SR-BI mediated DiI-HDL uptake, primary screen, ldlA[mSR-BI] CHO cells, DiI fluorescence. 3 h; 100 = double the neutral-control signal. activation, % at 12.5 µM. actives 0.096% (n = 320,000);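 active means mean replicate activation of at least 60% and every replicate at or above 60%; inconclusive means mean or all-replicate condition met, but not both; inactive means mean below 60% and not all replicates reaching 60%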;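 further: 0% = median plate neutral-control signal and 100% = twice that signal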
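material = CHO ldlA[mSR-BI] cells | medium = Ham's F12 with 0.5% BSA, HEPES 25 mM, pH 7.4 | reagent = fluorescent DiI-HDL, 10 µg/mL final | compound dosing = single-point compound dose | incubation = 3 h, 37 °C | measured by = bottom-read fluorescence, 550/595 nm | measure = HDL uptake via cellular fluorescence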
TLR4 MyD88 cnf: TLR4-MyD88 association inhibitors, retest, confirmation, cell-based, HeLa CL3-4, BLA complementation, FRET ratio. shares compounds with TLR4 MyD88 comp. CCF4 FRET ratio. inhibition, % at 8.4 µM. actives 50% (n = 350);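 active means mean inhibition across three repeat runs above about 25% carried over from the earlier screen, limit read from the data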;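 further: plate controls were DMSO only for no effect and clavulanic acid blocking BLA at full dose for full effect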
BLA inh HeLa: beta-lactamase inhibition flagged in TLR4-MyD88 counter-screen; shares compounds with TLR4 MyD88 comp; HeLa BLA reporter, CCF4 FRET ratio; inhibition, % at 8.4 µM; actives 63% (n = 350); AID 1237;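 active means mean inhibition over three repeats above about 26% taken from the earlier screen, limit read from the data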;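 further: HeLa cells stably expressing beta-lactamase reporter as counterscreen for TLR4-MyD88 inhibitors; 0% = DMSO and 100% = clavulanic acid full inhibition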
TLR9-MyD88 cf: TLR9-MyD88 association inhibitors, retest, confirmation, cell-based, CHO, BLA complementation, fluorescence, triplicate; inhibition, % at 4.98 µM; actives 51% (n = 680); shares compounds with TLR9-MyD88 block; CCF4 FRET ratio; AID 540250, 2011;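 active means mean inhibition across three repeats above about 21% taken from the earlier screen, limit read from the data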;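 further: blue over green emission ratio reports constitutive TLR9 MyD88 association via BLA complementation; 0% = DMSO vehicle wells and 100% = clavulanate BLA inhibitor wells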
BLA counter-1: beta-lactamase reporter inhibitors in CHO cells, artefact control for TLR9-MyD88 binding inhibitor project, cell-based, fluorescence | shares compounds with TLR9-MyD88 block | CHO-BLA cells, CCF4 FRET ratio, BLA reporter | inhibition, % at 4.98 µM | actives 7% (n = 680) | AID 540251, 2011;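 active means mean inhibition above a 50% cutoff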;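 further: counterscreen of TLR9-MyD88 hits on CMV-driven BLA in CHO-K1 cells; 0% = DMSO alone and 100% = clavulanate blocking BLA; higher means less blue over green ratio so more BLA blockade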
TLR9 CHO tox: CHO cell viability loss – luminescence, single concentration, cytotoxicity control for TLR9-MyD88 binding inhibitor project. shares compounds with TLR9-MyD88 block. TLR9-MyD88 CHO cells cytotoxicity. inhibition, % at 4.98 µM. actives 39% (n = 680); in the data active means inhibition above about 11%
NOD2-RIPK2 conf: NOD2-RIPK2 binding disruptors, retest, confirmation, fluorescence, CHO cells, BLA complementation, triplicate; shares compounds with NOD2 RIPK2 PPI; inhibition, % at 4.98 µM; actives 70% (n = 1,200); AID 624370, 2012; CCF4 FRET;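 active means mean inhibition across replicates above a set limit taken from the earlier primary screen, cut at about 21% in these data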;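 further: 0% = DMSO-only wells and the high end = clavulanate BLA-blocked wells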
BLA counter-2: NOD2-RIPK2 counterscreen BLA reporter activity; shares compounds with NOD2 RIPK2 PPI; CHO BLA reporter, CCF4 FRET ratio; inhibition, % at 4.98 µM; actives 57% (n = 1,200); AID 624371;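 active means mean inhibition above the low-control mean inhibition plus three low-control SD, cut at about 11% in these data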;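 further: 0% = DMSO only wells and 100% = clavulanate high control wells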
Active calls of the source: *; ? = inconclusive; / = no result given.

SMILES	SR-BI HDL uptake	TLR9-MyD88 block	Lipid droplet	NOD2 RIPK2 PPI	TLR4 MyD88 comp	SR-BI uptake up	TLR4 MyD88 cnf	BLA inh HeLa	TLR9-MyD88 cf	BLA counter-1	TLR9 CHO tox	NOD2-RIPK2 conf	BLA counter-2
COc1cc2c(cc1NC(=O)c1cc(-c3ccccn3)nc3ccccc13)oc1ccccc12	9.9	-3.2	-4.7	2.9	4.3	-9.9	/	/	/	/	/	/	/
Cc1n[nH]c(C)c1N1C(=O)c2cccc3c(Br)ccc(c23)C1=O	14.3	48.1*	16.2	56.7*	72.7*	-14.3	44.8*	78.9*	22.1*	26.4	3.9	71.4*	58.6*
COc1ccc(-c2cc(N)n(S(=O)(=O)c3c(F)c(F)c(F)c(F)c3F)n2)cc1OC	13.0	18.0	/	59.4*	27.4*	-13.0	17.1	-10.6	/	/	/	85.6*	18.5*
CCN1CCc2c(sc(NC(=O)Nc3ccc(Cl)c(Cl)c3)c2C(N)=O)C1	4.7	48.0*	-8.0	40.9*	35.1*	-4.7	37.5*	60.1*	14.6	9.6	20.1*	24.5*	30.0*
CC(=O)C1=NN(c2ccccc2)C(c2ccc3c(c2)OCO3)N1c1ccccc1 (stereo unspecified)	58.1	20.1	-11.8	21.1*	28.0*	-58.1	16.6	35.7*	/	/	/	38.9*	49.0*
Cc1ccc(OCC(=O)NNC(=O)C2CCN(c3nc(C)cc(C)n3)CC2)cc1	45.3	-4.2	/	-1.3	16.6	-45.3	/	/	/	/	/	/	/
Cc1cc(F)ccc1S(=O)(=O)Nc1ccccc1C(=O)N1CCCC1	-12.1	-1.9	/	-8.9	/	12.1	/	/	/	/	/	/	/
O=C1c2ccccc2C(=O)N1CC1CCCO1 (stereo unspecified)	3.7	-3.7	/	-4.0	-5.7	-3.7	/	/	/	/	/	/	/
Cc1nc(N2N=C3/C(=C/c4ccc(F)cc4)CCCC3C2c2ccc(F)cc2)sc1C(=O)N(C)C (stereo unspecified)	54.2	20.7	-19.2	42.4*	41.5*	-54.2	37.4*	64.8*	/	/	/	57.2*	65.0*
C/C(CC(=O)NC1CCCCC1)=N\NC(=O)Cc1ccc(-c2ccccc2)cc1	22.9	1.7	-29.3	14.1	-18.1	-22.9	/	/	/	/	/	/	/
